Test system: MS2 coat protein
Assay: apparent Kd, MS2 coat protein; higher = weaker binding; RNA-MaP array; FMN 200 µM where present
In short: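 Two titrations, one without ligand and one with constant ligand, were run with SNAP-549-labelled MS2 coat protein from 0.7 or 1.5 nM, doubling to 3 µM. The targets were designs transcribed by stalled E. coli RNA polymerase on Illumina sequencing-chip clusters, in 100 mM Tris-HCl pH 7.5, 80 mM KCl, 4 mM MgCl2, BSA, DTT, yeast tRNA and Tween-20. The apparent Kd is the median of filtered per-cluster binding-curve fits, with green signal normalised to red-channel RNA signal and control-cluster median Fmax.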

[1] = designed as: ON switch for flavin mononucleotide, no ligand
[2] = ligand present: flavin mononucleotide, designed as: ON switch for flavin mononucleotide
[3] = designed as: OFF switch for flavin mononucleotide, no ligand
[4] = ligand present: flavin mononucleotide, designed as: OFF switch for flavin mononucleotide

| Sequence | apparent Kd [1] | apparent Kd [2] | apparent Kd [3] | apparent Kd [4] |
| --- | --- | --- | --- | --- |
| AGGGUAUGAACAUGAGGAUCACCCAUGUACCAGGAAACGAAUGAGGAUAUCGAUAGCAAAGCUAUCGAGAAGGCAUGGGACCCU | 318 nM | 62.2 nM |  |  |
| UUAUUUUUAUGAUUGAGGAUAGGGCAGGAUAUACAUGAGGAUCACCCAUGUAAAGCAAUAAGGAGGUAGAAGGGCCAACCUCAU |  |  | 24.3 nM | 20.1 nM |
| GUAGCUCAUGAGAAGGCGAUCAUGAAACAUGAUCGAGGAUAUCAUGUAAACAUGAGGAUCACCCAUGUAUGGGUAUUAUGCUAC | 126 nM | 47.1 nM |  |  |
| AUUGAUGUUGAGGAUAUGCUUUUAUUUAUAAUAGCAGAAGGCGAUACAUGAGGAUCACCCAUGUUCAUGGUUUU |  |  | 24.9 nM | 33.6 nM |
| AAUAUGAGCUGGUUUAAAACUCAAACAUGAGGAUCACCCAUGUAGGAUAUCAGCACGAUAAGUGCUGAGAAGGACAUCCAGCUC |  |  | 15 nM | 18.9 nM |
| GCGUUGAUGUAGAAGGUACAUGAAUACUUUUAAUACCUCAAGUAACAUGAGGAUCACCCAUGUAGUAAGGAUAUACAUGAACGC | 34.7 nM | 29.5 nM |  |  |
| CAAGGGCAUGAGAAGGCAUAAUUUAUAUUACCACAUGUUUACAUGAGGAUCACCCAUGUUACCUAUGAGGAUAUCAUGCCUACA |  |  | 12.7 nM | 10.2 nM |
| AGAUGCAUGUAGAAGGGAGGAUCACCAGUGUACUCAGGAUAUACAUGUGGUGACAUGAGGAUCACCCAUGUAUGCCAGAAGUUC | 172 nM | 116 nM |  |  |
| AUAAAACAUGAGGAUCACCCAUGUAGACAUAUGGGAGGAUAUACUAGAUCGAAAGAUCUAGUAGAAGGCCUUUAUG | 44.2 nM | 20.8 nM |  |  |
| AUAAUUUUAUAUAUCAUUUUAAUCAGAAGGCAUAACAUGAGGAUCACCCAUGUAUAUUAUAGUUAUGAGGAUAUGAUUUGGUUA |  |  | 11.6 nM | 10.9 nM |
| AAUGGGCACCAGAAGGACAUGAGGAUCACCCAUGUAGGAUAUGGGCGUUGAAGAUGUCUGAUCGAGUUGCUGGAAAGAUAUGGG | 311 nM | 73.4 nM |  |  |
| UCAUUUUCCACAGGAUAUAUUCAUAUACAGUUGUUUGGCUCUUACAUGUUAGUAGAAGGGUGCAACAUGAGGAUCACCCAUGUA | 362 nM | 186 nM |  |  |
| UGUCCACAUGAGGAUCACCCAUGUGAGGAUAUCCAUAAACACAUCGUAUGUGUAUUAUGGAGAAGGCACACACA |  |  | 16.1 nM | 21.9 nM |
| GUAGCUAUCGGAGGAUAUUCAUACCGGAAACGGACAUGAGGAUCACCCAUGUGGAGAAAGCCUUGGGAGAAGGCCGAUAGCUAC | 176 nM | 17.6 nM |  |  |
| UAUAUAUAGUAAGGAUAUGUAUUAAAUUUAUAAACAGAAGGUACUGACAUGAGGAUCACCCAUGUUUUAGUGUGGGCAUGUAGA |  |  | 99.6 nM | 148 nM |
| UACAUCACGUAAGGAUAUACACGGGUUUCAAGAGUAGAAGGUACAAACAUGAGGAUCACCCAUGUAGACAUGGUUAAUAUUGUA | 54.3 nM | 40.6 nM |  |  |
| AAAACAUGAGGAUCACCCAUGUUUAGAUCGGUCGAUAGAGGUGAGGAUAUACUAAGUUAAGGCUGGUAGAAGGCACUGGGUACA | 62.4 nM | 42 nM |  |  |
| GUUUCGGGAGGAUAUGCGUGGAUUGUUCUCGUAUGGUGUCUACAUGAGGAUCACCCAUGUAGAAGGUCUGGAGC |  |  | 18 nM | 38.6 nM |
| CGCUAUGACAUAGGAUAUUGGUACAUGAGGAUCACCCAUGUCAACUAUGGAAUAGAAUUAGUUGACAAGAAGGAUGUGGUAGCG | 47.2 nM | 10.3 nM |  |  |
| GUGAUCGACAUGAGGAUCACCCAUGUGGAUUCGUUGAGCGGCAGAAGGCGAUGUAGAAAAGAACUCGAGGAUAUGCACGUGUCA | 7.22 nM | 6.76 nM |  |  |
| AAGAAGAACGUAGGAUAUCAAUGAGGAUCACCCUGAGAAGGACGUGAGGACAUGAGGAUCACCCAUGUGGAUCACCCAUGUCAU |  |  | 168 nM | 130 nM |

From the EternaBench riboswitch data
